Measurements from ChEMBL document CHEMBL5724801, “EUbOPEN Chemogenomics Library - Multiplex” (2024).
Values joined by “and” are separate entries in the source; they are usually repeats but may differ in a detail not shown here. Identical values can stand only once.

Tested on: Fibroblast
Assay: Multiplex assay against human fibroblast
Assay type: toxicity, cell-based
Procedure, shortened: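 Values for tubulin, mitochondrial-mass and membrane-permeability phenotypes are per cents of cells with healthy nuclei. These cells were identified by CellPathfinder machine-learning gating of live cells that had been stained at seeding with Hoechst33342, BioTracker Green Microtubule Cytoskeleton Dye, MitoTracker Red and Annexin V Alexa Fluor 680 and imaged on a CQ1 microscope at 37°C and 5% CO2 after compound addition. The gating first set Hoechst high-intensity objects apart from normal cells, then split normal cells into healthy, pyknosed or fragmented nuclei, and pyknosed cells into mitotic or apoptotic.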

[1] = 12 h, 1 µM, compound concentration 1 uM
[2] = 12 h, 10 µM, compound concentration 10 uM
[3] = 24 h, 1 µM, compound concentration 1 uM
[4] = 24 h, 10 µM, compound concentration 10 uM
[5] = 48 h, 1 µM, compound concentration 1 uM
[6] = 48 h, 10 µM, compound concentration 10 uM

SMILES: S=c1[nH]nc(-c2cccs2)n1-c1ccccc1
- Population Apoptotic (%) [1]: 10.45% and 27.27%
- Population Fragmented Nuclei (%) [1]: 8.13% and 2.86%
- Population Healthy Nuclei (%) [1]: 59.81% and 84.57%
- Population Hoechst High Intensity Objects (%) [1]: 0%
- Population Membrane Permeable-Phenotype (%) [1]: 2.4% and 4.05%
- Population Mitochondria Different-Phenotype (%) [1]: 10.4% and 6.76%
- Population Mitotic Cells (%) [1]: 89.55% and 72.73%
- Population Normal (%) [1]: 100%
- Population Pyknosed Nuclei (%) [1]: 32.06% and 12.57%
- Population Tubulin-Different-Phenotype (%) [1]: 13.6% and 28.38%
- Total Cell Count [1]: 209 and 175
- Population Apoptotic (%) [2]: 17.07% and 26.67%
- Population Healthy Nuclei (%) [2]: 62.62% and 78.84%
- Population Hoechst High Intensity Objects (%) [2]: 0%
- Population Membrane Permeable-Phenotype (%) [2]: 5.97% and 4.03%
- Population Mitochondria Different-Phenotype (%) [2]: 8.21% and 11.41%
- Population Mitotic Cells (%) [2]: 82.93% and 73.33%
- Population Normal (%) [2]: 100%
- Population Pyknosed Nuclei (%) [2]: 19.16% and 15.87%
- Population Tubulin-Different-Phenotype (%) [2]: 14.18% and 20.13%
- Total Cell Count [2]: 214 and 189
- Population Fragmented Nuclei (%) [3]: 7.76% and 4%
- Population Healthy Nuclei (%) [3]: 78.88% and 84%
- Population Hoechst High Intensity Objects (%) [3]: 0%
- Population Membrane Permeable-Phenotype (%) [3]: 3.28% and 2.04%
- Population Mitochondria Different-Phenotype (%) [3]: 4.92% and 4.76%
- Population Mitotic Cells (%) [3]: 93.55% and 76.19%
- Population Normal (%) [3]: 100%
- Population Pyknosed Nuclei (%) [3]: 13.36% and 12%
- Population Tubulin-Different-Phenotype (%) [3]: 8.2% and 19.05%
- Total Cell Count [3]: 232 and 175
- Population Apoptotic (%) [4]: 16.22% and 35.71%
- Population Fragmented Nuclei (%) [4]: 14.71% and 5.24%
- Population Healthy Nuclei (%) [4]: 69.75% and 80.1%
- Population Hoechst High Intensity Objects (%) [4]: 0%
- Population Membrane Permeable-Phenotype (%) [4]: 3.61% and 5.88%
- Population Mitochondria Different-Phenotype (%) [4]: 4.22% and 5.23%
- Population Mitotic Cells (%) [4]: 83.78% and 64.29%
- Population Normal (%) [4]: 100%
- Population Pyknosed Nuclei (%) [4]: 15.55% and 14.66%
- Population Tubulin-Different-Phenotype (%) [4]: 11.45% and 16.99%
- Total Cell Count [4]: 238 and 191
- Population Apoptotic (%) [5]: 8.33% and 10.53%
- Population Fragmented Nuclei (%) [5]: 8.8% and 5.49%
- Population Healthy Nuclei (%) [5]: 86.4% and 84.07%
- Population Hoechst High Intensity Objects (%) [5]: 0%
- Population Membrane Permeable-Phenotype (%) [5]: 0.93% and 1.96%
- Population Mitochondria Different-Phenotype (%) [5]: 10.19% and 2.61%
- Population Mitotic Cells (%) [5]: 91.67% and 89.47%
- Population Normal (%) [5]: 100%
- Population Pyknosed Nuclei (%) [5]: 4.8% and 10.44%
- Total Cell Count [5]: 250 and 182
- Population Apoptotic (%) [6]: 11.76% and 33.33%
- Population Fragmented Nuclei (%) [6]: 10.61% and 5.58%
- Population Healthy Nuclei (%) [6]: 82.45% and 88.32%
- Population Hoechst High Intensity Objects (%) [6]: 0%
- Population Membrane Permeable-Phenotype (%) [6]: 0% and 2.3%
- Population Mitochondria Different-Phenotype (%) [6]: 9.9% and 4.02%
- Population Mitotic Cells (%) [6]: 88.24% and 66.67%
- Population Normal (%) [6]: 100%
- Population Pyknosed Nuclei (%) [6]: 6.94% and 6.09%
- Total Cell Count [6]: 245 and 197

SMILES: Cl.Cl.N#Cc1ccc(O[C@@H]2c3ccccc3C[C@H]2N2CCC[C@@H](N)C2)c(Cl)c1
- Population Apoptotic (%) [1]: 13.21% and 14.29%
- Population Fragmented Nuclei (%) [1]: 8.33% and 10.47%
- Population Healthy Nuclei (%) [1]: 57.69% and 74.87%
- Population Hoechst High Intensity Objects (%) [1]: 0%
- Population Membrane Permeable-Phenotype (%) [1]: 6.67% and 4.9%
- Population Mitochondria Different-Phenotype (%) [1]: 20% and 19.58%
- Population Mitotic Cells (%) [1]: 86.79% and 85.71%
- Population Normal (%) [1]: 100%
- Population Pyknosed Nuclei (%) [1]: 33.97% and 14.66%
- Population Tubulin-Different-Phenotype (%) [1]: 35.56% and 58.04%
- Total Cell Count [1]: 156 and 191
- Population Apoptotic (%) [2]: 14.81% and 27.63%
- Population Fragmented Nuclei (%) [2]: 18.93% and 7.94%
- Population Healthy Nuclei (%) [2]: 49.11% and 64.62%
- Population Hoechst High Intensity Objects (%) [2]: 0%
- Population Membrane Permeable-Phenotype (%) [2]: 3.61% and 6.15%
- Population Mitochondria Different-Phenotype (%) [2]: 62.65% and 43.58%
- Population Mitotic Cells (%) [2]: 85.19% and 72.37%
- Population Normal (%) [2]: 100%
- Population Pyknosed Nuclei (%) [2]: 31.95% and 27.44%
- Population Tubulin-Different-Phenotype (%) [2]: 78.31% and 88.83%
- Total Cell Count [2]: 169 and 277
- Population Fragmented Nuclei (%) [3]: 6.79% and 14.63%
- Population Healthy Nuclei (%) [3]: 62.35% and 76.59%
- Population Hoechst High Intensity Objects (%) [3]: 0%
- Population Membrane Permeable-Phenotype (%) [3]: 4.95% and 3.18%
- Population Mitochondria Different-Phenotype (%) [3]: 18.81% and 13.38%
- Population Mitotic Cells (%) [3]: 98% and 77.78%
- Population Normal (%) [3]: 100%
- Population Tubulin-Different-Phenotype (%) [3]: 36.63% and 57.32%
- Total Cell Count [3]: 162 and 205
- Population Apoptotic (%) [4]: 29.27% and 37.5%
- Population Fragmented Nuclei (%) [4]: 11.58% and 4.05%
- Population Healthy Nuclei (%) [4]: 66.84% and 78.5%
- Population Hoechst High Intensity Objects (%) [4]: 0%
- Population Membrane Permeable-Phenotype (%) [4]: 2.36% and 3.17%
- Population Mitochondria Different-Phenotype (%) [4]: 70.08% and 55.16%
- Population Mitotic Cells (%) [4]: 70.73% and 62.5%
- Population Normal (%) [4]: 100%
- Population Pyknosed Nuclei (%) [4]: 21.58% and 17.45%
- Population Tubulin-Different-Phenotype (%) [4]: 85.83% and 88.1%
- Total Cell Count [4]: 190 and 321
- Population Apoptotic (%) [5]: 20% and 38.89%
- Population Fragmented Nuclei (%) [5]: 13.79% and 11.43%
- Population Healthy Nuclei (%) [5]: 78.82% and 80%
- Population Hoechst High Intensity Objects (%) [5]: 0%
- Population Membrane Permeable-Phenotype (%) [5]: 1.88% and 1.79%
- Population Mitochondria Different-Phenotype (%) [5]: 16.88% and 10.12%
- Population Mitotic Cells (%) [5]: 80% and 61.11%
- Population Normal (%) [5]: 100%
- Population Pyknosed Nuclei (%) [5]: 7.39% and 8.57%
- Population Tubulin-Different-Phenotype (%) [5]: 32.5% and 59.52%
- Total Cell Count [5]: 203 and 210
- Population Apoptotic (%) [6]: 37.5% and 50%
- Population Healthy Nuclei (%) [6]: 75.86% and 86.13%
- Population Hoechst High Intensity Objects (%) [6]: 0%
- Population Membrane Permeable-Phenotype (%) [6]: 0.57% and 3.37%
- Population Mitochondria Different-Phenotype (%) [6]: 42.61% and 26.22%
- Population Mitotic Cells (%) [6]: 62.5% and 50%
- Population Normal (%) [6]: 100%
- Population Pyknosed Nuclei (%) [6]: 3.45% and 7.1%
- Population Tubulin-Different-Phenotype (%) [6]: 79.55% and 86.89%
- Total Cell Count [6]: 232 and 310

SMILES: COc1cc2ncnc(Nc3ccc(Oc4ccccc4)cc3C)c2cc1OC.Cl
- Population Apoptotic (%) [1]: 11.11% and 23.33%
- Population Fragmented Nuclei (%) [1]: 12.3% and 7.85%
- Population Healthy Nuclei (%) [1]: 63.64% and 76.44%
- Population Hoechst High Intensity Objects (%) [1]: 0%
- Population Membrane Permeable-Phenotype (%) [1]: 5.04% and 3.42%
- Population Mitochondria Different-Phenotype (%) [1]: 8.4% and 12.33%
- Population Mitotic Cells (%) [1]: 88.89% and 76.67%
- Population Normal (%) [1]: 100%
- Population Pyknosed Nuclei (%) [1]: 24.06% and 15.71%
- Population Tubulin-Different-Phenotype (%) [1]: 15.13% and 13.7%
- Total Cell Count [1]: 187 and 191
- Population Apoptotic (%) [2]: 10.77% and 17.02%
- Population Fragmented Nuclei (%) [2]: 14.61% and 11.16%
- Population Healthy Nuclei (%) [2]: 48.88% and 68.67%
- Population Hoechst High Intensity Objects (%) [2]: 0%
- Population Membrane Permeable-Phenotype (%) [2]: 3.45% and 10.62%
- Population Mitochondria Different-Phenotype (%) [2]: 29.89% and 25%
- Population Mitotic Cells (%) [2]: 89.23% and 82.98%
- Population Normal (%) [2]: 100%
- Population Pyknosed Nuclei (%) [2]: 36.52% and 20.17%
- Population Tubulin-Different-Phenotype (%) [2]: 58.62% and 66.88%
- Total Cell Count [2]: 178 and 233
- Population Apoptotic (%) [3]: 0% and 16.67%
- Population Fragmented Nuclei (%) [3]: 10.95% and 4.57%
- Population Healthy Nuclei (%) [3]: 74.29% and 80.2%
- Population Hoechst High Intensity Objects (%) [3]: 0%
- Population Membrane Permeable-Phenotype (%) [3]: 5.77% and 1.9%
- Population Mitochondria Different-Phenotype (%) [3]: 7.05% and 6.33%
- Population Mitotic Cells (%) [3]: 100% and 83.33%
- Population Normal (%) [3]: 100%
- Population Pyknosed Nuclei (%) [3]: 14.76% and 15.23%
- Population Tubulin-Different-Phenotype (%) [3]: 15.38% and 12.66%
- Total Cell Count [3]: 210 and 197
- Population Fragmented Nuclei (%) [4]: 20.69% and 12.5%
- Population Healthy Nuclei (%) [4]: 59.48% and 79.49%
- Population Hoechst High Intensity Objects (%) [4]: 0%
- Population Membrane Permeable-Phenotype (%) [4]: 4.35% and 4.03%
- Population Mitochondria Different-Phenotype (%) [4]: 25.36% and 23.39%
- Population Mitotic Cells (%) [4]: 95.65% and 76%
- Population Normal (%) [4]: 100%
- Population Pyknosed Nuclei (%) [4]: 19.83% and 8.01%
- Population Tubulin-Different-Phenotype (%) [4]: 65.22% and 70.16%
- Total Cell Count [4]: 232 and 312
- Population Apoptotic (%) [5]: 14.29% and 18.75%
- Population Fragmented Nuclei (%) [5]: 14.46% and 12.14%
- Population Healthy Nuclei (%) [5]: 77.11% and 80.1%
- Population Hoechst High Intensity Objects (%) [5]: 0%
- Population Membrane Permeable-Phenotype (%) [5]: 1.04% and 1.21%
- Population Mitochondria Different-Phenotype (%) [5]: 11.98% and 4.85%
- Population Mitotic Cells (%) [5]: 85.71% and 81.25%
- Population Normal (%) [5]: 100%
- Population Pyknosed Nuclei (%) [5]: 8.43% and 7.77%
- Population Tubulin-Different-Phenotype (%) [5]: 8.33% and 15.76%
- Total Cell Count [5]: 249 and 206
- Population Apoptotic (%) [6]: 14.29% and 28.57%
- Population Fragmented Nuclei (%) [6]: 17.05% and 16.67%
- Population Healthy Nuclei (%) [6]: 78.98% and 81.45%
- Population Hoechst High Intensity Objects (%) [6]: 0%
- Population Membrane Permeable-Phenotype (%) [6]: 4.68% and 4.95%
- Population Mitochondria Different-Phenotype (%) [6]: 11.15% and 6.93%
- Population Mitotic Cells (%) [6]: 85.71% and 71.43%
- Population Normal (%) [6]: 100%
- Population Pyknosed Nuclei (%) [6]: 3.98% and 1.88%
- Population Tubulin-Different-Phenotype (%) [6]: 51.8% and 63.04%
- Total Cell Count [6]: 352 and 372
